Only some compounds are listed: those with a hit (about 12% of all), similar ones and a draw of the others.
WT yeast gro inh: growth inhibition of WT strain, primary screen, mitochondrial fusion inhibitor project, WT and mutant strains, chemical genetic; mitochondrial fusion phenotypic screen; inhibition, % at 10 µM; actives 2.1% (n = 190,000); AID 1362, 2008; in the data active = inhibition above about 58%; tested in S. cerevisiae
ABCB1 block: ABCB1 efflux pump inhibitors, primary screen, cell-based, multiplex, flow cytometry, ABCG2 counter-screen; actives 0.067% (n = 190,000); CCRF-Adr cells, JC-1 efflux; ATP-dependent translocase ABCB1 (Homo sapiens), P08183; inhibition, % at 6.6 µM; AID 1326, 2008; in the data active = inhibition above about 40%;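 also: 0% = vehicle and 100% = reference inhibitor; higher value means more JC-1 retained so stronger ABCB1 efflux block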
RAM network inh: inhibitors of the yeast RAM network, primary screen, dse1pr::URA3 reporter, 5-FOA selection. actives 1.8% (n = 190,000). S. cerevisiae dse1pr::URA3 reporter, 5-FOA growth OD615, 2 d; analog-sensitive cbk1-as2 kinase mutant strain. AID 868, 2007. inhibition, % at 50 µM;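 active = inhibition above a set limit, 3 SD over mean compound inhibition, cut at about 8.4% in these data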;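 also: 0% = DMSO-only wells with no growth and 100% = 10 µM 1-NA-PP1 full growth; inhibition rescues growth on 5-FOA so higher OD means more RAM inhibition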
Lmaj promast: Leishmania major promastigote growth inhibition, primary screen. Leishmania major promastigotes, resazurin fluorescence viability. inhibition, % at 10 µM. actives 9% (n = 200,000); in the data active = inhibition above about 50%;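 also: promastigotes grown with compound for 44 hours at 28 °C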
ABCG2 block: ABCG2 efflux pump inhibitors, primary screen, multiplex with ABCB1, IgMXP3 cells, flow cytometry. Broad substrate specificity ATP-binding cassette transporter ABCG2 (Homo sapiens), Q9UNQ0. JC-1 efflux. inhibition, % at 6.6 µM. actives 0.1% (n = 190,000);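 active = inhibition above 80%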;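 also: 0% = DMSO and 100% = nicardipine control wells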
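Test system: IgMXP3 (ABCG2) plus far-red-tagged CCRF-Adr (ABCB1) cells. Reagent: JC-1 dye as substrate. Timing: 10 min exposure at 25 °C with rotation, no wash. Measured by: flow cytometric JC-1 green MFI at 530 nm. Read-out: percent efflux inhibition, scaled nicardipine 100% to DMSO 0%. Control set: nicardipine and DMSO wells.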
Numbers without * were called inactive; · = not tested or not shown.

SMILES | WT yeast gro inh | ABCB1 block | RAM network inh | Lmaj promast | ABCG2 block
Cc1ccc(Nc2cc(-n3cccn3)ncn2)c(C)c1 | -1 | 2 | 1 | 40 | 30
O=C(c1cn(-c2ccccc2)nc1-c1ccc(Cl)cc1)N1CCOCC1 | -1 | 1 | 0 | 3 | 2
COc1ccc(/C=C/CN2CCN(Cc3ccc(F)cc3)C(CCO)C2)cc1 (stereo not given) | -8 | 0 | 0 | 68* | 1
CCOc1ccc(N=C(C)c2ccccc2O)cc1 | -5 | 0 | 1 | 16 | 2
COC(=O)c1nc(N)sc1C | -2 | 0 | 2 | 2 | 1
COc1cc(/C=N/NC(N)=S)ccc1OC(=O)c1ccc(C)cc1 | -14 | 1 | 5 | 10 | 3
CN1CCN(c2ccccc2NC(=O)c2ccc(N3CCCCC3)c([N+](=O)[O-])c2)CC1 | 5 | 31 | 1 | 17 | 31
Cc1cc(NCCN2CCOCC2)n2nc(C)c(-c3ccc(Cl)cc3)c2n1 | 0 | 1 | 0 | 94* | 3
CC(C)c1nc(SCC(=O)Nc2c[nH]c(=O)[nH]c2=O)c2cnn(-c3ccccc3)c2n1 | -1 | 0 | 2 | 28 | 5
CCOc1cc(CNCC(C)C)c(Cl)cc1OCC(=O)Nc1ccccc1 | 1 | 1 | 1 | 82* | 17
O=C(CCC1CCCN(Cc2ccc3c(c2)OCCO3)C1)NCc1ccc(F)c(F)c1 (stereo not given) | 4 | 1 | 0 | 73* | 9
COc1ccccc1N1CCN(C2CCN(C3CCC(c4ccccc4)CC3)CC2)CC1 (stereo not given) | 12 | 1 | 0 | 99* | -1
CCCOc1ccc(N2C(=O)CC(N(Cc3ccc(OC)cc3)C(=S)Nc3ccccc3)C2=O)cc1 (stereo not given) | 29 | 0 | 3 | 69* | 1
NC(=O)c1ccc(NC(=O)CCCN2C(=O)c3ccccc3C2=O)cc1 | 63* | 0 | 0 | -4 | 1
O=C(NCCCc1ccccc1)N1CCOCC1 | -4 | 0 | -1 | -2 | -1
COc1ccc(/C=C/C2=NN(Cc3ccccc3)C(=O)CC2)cc1 | 12 | 0 | 5 | -4 | 1
O=C(Nc1ccc(Br)cc1)c1cccc(N2C(=O)C3C4CCC(C4)C3C2=O)c1 (stereo not given) | -16 | 1 | 5 | -14 | 3
C=CCSc1nnc(NC(=O)c2cccc(S(=O)(=O)N(C)c3ccccc3)c2)s1 | -1 | 0 | 2 | 63* | 1
O=C(NNc1c2ccccc2nc2ccccc12)c1ccc(O)cc1O | 1 | -1 | 3 | 99* | 35
CCC(=O)c1cc(F)c(N2CCN(S(=O)(=O)c3ccc(C)cc3)CC2)cc1C | 10 | 0 | 3 | 69* | 1
N#Cc1cc2c(nc1SC1CCCCC1O)CCCC2 (stereo not given) | 5 | 1 | 0 | 2 | 6
CCN(CC)S(=O)(=O)c1ccc(C(=O)Nc2ncn(Cc3ccccc3)n2)cc1 | -14 | 0 | 1 | -3 | 0
CC(=O)c1c(C(C)=O)c(C)n(C(c2ccccc2)c2ccccc2)c1C | -4 | 1 | 4 | 6 | 1
COc1cc(C(=O)ON=C2C(C)=CC(=O)C=C2C)cc(OC)c1OC | -20 | 1 | 1 | 74* | 42
O=C(Cn1ccc([N+](=O)[O-])n1)NCc1cccnc1 | -1 | 4 | 2 | -6 | 13
SMILES | WT yeast gro inh | ABCB1 block | RAM network inh | Lmaj promast | ABCG2 block
CCN1CCN(c2cc(C)c3cc(NC(=S)N4CCCCC4)ccc3n2)CC1 | 21 | 0 | -1 | 58* | 1
CC(C)/C=C1\CC/C(=C\c2cccnc2)C1=O | -2 | 0 | 1 | 54* | -1
COc1ccc(C(=O)COC(=O)CCc2nc3ccccc3[nH]c2=O)cc1Br | 3 | 0 | 5 | 4 | 7
CCOC(=O)N1CCC(N2CCN(S(=O)(=O)c3ccc(C)cc3)CC2)CC1 | 1 | 0 | -1 | 85* | 2
CCc1ccc(/C=N/NC(=O)c2cc(C3CC3)nc3ccc(Br)cc23)s1 | 16 | 0 | 3 | 18 | 0
CC1=C/C(=N\OS(=O)(=O)c2ccccc2)C(C(C)C)=CC1=O | 98 | · | 0 | 100* | -5
Clc1ccc(-c2ccc(/C=N/Nc3cc(N4CCOCC4)nc(N4CCOCC4)n3)o2)cc1 | 60* | 2 | 3 | 35 | 18
COc1ccc(N=C2S/C(=C\c3ccc(N4CCOCC4)o3)C(=O)N2CCc2c[nH]c3ccccc23)cc1 | 31 | 24 | 6 | 100* | 23
CCOc1cc(NC(=S)Nc2ccccc2)c(OCC)cc1NC(=O)c1ccc(OC)cc1 | -4 | 0 | 3 | 96* | 1
CCOC(=O)CSc1nnc(CSc2nc3sc4c(c3c(=O)[nH]2)CCC4)n1C | 12 | 0 | 8.7* | -7 | 0
CCOc1ccc(NC(=O)COC(=O)C2(C)CC2(Cl)Cl)c([N+](=O)[O-])c1 (stereo not given) | 57 | 1 | 9.1* | -1 | 14
O=C(NCc1ccco1)C1CCN(Cc2ccc(F)cc2)CC1 | -4 | 0 | 1 | 91* | 0
CN=C(Nc1ccc(C)c(C)c1)SC1CC(=O)N(c2ccc(OC)cc2)C1=O (stereo not given) | 18 | 0 | 5 | 74* | 2
Cn1c(CNc2ccccc2O)nc2ccccc21 | 42 | 0 | 2 | 89* | 1
Cc1cc(C(=O)OCC(=O)NC2CCS(=O)(=O)C2)c2ccccc2n1 (stereo not given) | 11 | 0 | -1 | -2 | 11
Cc1ccccc1NC(=O)N1CCN(c2ncccn2)CC1 | 0 | 2 | 2 | -4 | 4
CC(=O)c1cccc(S(=O)(=O)NCCC(=O)O)c1 | -16 | 0 | 0 | -1 | 0
COc1ccc(CNC(=O)c2c(N)n(CCCN3CCOCC3)c3nc4ccccc4nc23)cc1 | -6 | 0 | 0 | 87* | 2
Cc1ccc2cc(CN(Cc3ccc(F)cc3)Cc3nnnn3C3CCCC3)c(=O)[nH]c2c1 | 37 | 7 | 7 | 81* | 17
O=C(Cc1cn(Cc2cccc(Cl)c2)c2ccccc12)N1CCCCCC1 | 68* | 2 | 3 | 99* | 18
COc1ccc(N2C(=O)CCC(C(=O)N3CCN(c4ccccn4)CC3)C2c2ccc(F)cc2)cc1 (stereo not given) | -12 | 1 | -2 | 0 | 1
CCc1c(C)c(C#N)c2nc3ccccc3n2c1N(C)C | 7 | 0 | 1 | 16 | 0
Cc1c(NC(=O)CC2NC(=O)NC2=O)c(=O)n(-c2ccccc2)n1C (stereo not given) | 12 | 0 | 0 | -7 | -1
Cc1cc(NCCCn2ccnc2)n2nc(C)c(-c3ccc(Cl)cc3)c2n1 | 65* | 2 | 5 | 98* | 9
